The source of these data is ChEMBL document CHEMBL2010761, “NO-SSRIs: Nitric Oxide Chimera Drugs Incorporating a Selective Serotonin Reuptake Inhibitor” (ACS Med Chem Lett, 2011).

The subject of data set [1] is Mus musculus. Nature of the data set: Antiamnesic activity in scopolamine-induced C57BL/6 mouse assessed as aversive memory measuring increase in latency to enter dark area at 1.54 mg/kg, ip administered 20 mins prior training measured after 48 hrs by step-through passive avoidance task analysis relative to control. Format: functional, organism-based. Details: dose 1.54 mg/kg. The method in brief: (§1)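 Mice trained 2 h after habituation. Scopolamine 1 mg/kg in saline given ip 30 min before training, test drug in 25% DMSO given ip 20 min before training. Footshock 0.6 mA for 2 s on entering the dark compartment, with the door closing. Latency to enter the dark chamber recorded 48 h after training, drug-free. N = 9–11. Means and SEMs; ANOVA with Tukey post hoc test.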

Data set [2] addresses Sodium-dependent serotonin transporter (Homo sapiens) (UniProt P31645). Nature of the data set: Inhibition of human SERT-mediated serotonin reuptake in HEK293 cells at 100 nM relative to fluoxetine. It counts as cell-based. The method in brief:
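HEK-293 cells stably transfected with human SERT cDNA were used to measure serotonin reuptake with test compounds at 100 nM. […] Means ± SEM from three separate experiments.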

In data set [3] the test system is Brain. Kind of data set: Prodrug activation in mouse brain assessed as formation of fluoxetine at 15 mg/kg, ip after 120 mins by LC-MS/MS analysis. The settings on record: in vivo, 2 h. It counts as organism-based. More on the design: dose 15 mg/kg, route intraperitoneal.
A short description of data set [4]: Prodrug activation in PBS at pH 7 to 8 assessed as hydrolysis of compound to fluoxetine at 200 uM after 7 hrs by HPLC-UV analysis. The note with it: buffer, pH 7, 7 h.
Data set [5] deals with Mus musculus. Kind of data set: Antiamnesic activity in scopolamine-induced C57BL/6 mouse assessed as aversive memory measuring increase in latency to enter dark area at 2.05 mg/kg, ip administered 20 mins prior training measured after 48 hrs by step-through passive avoidance task analysis relative to control. Format: functional, organism-based. Details: dose 2.05 mg/kg. The method in brief:
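Mice received scopolamine (1 mg/kg in physiological saline, ip) 30 min before training, and test drug in 25% DMSO ip 20 min before training. Training came 2 h after habituation: the animal was placed in the lit compartment, and entry to the dark side triggered door closure and a 0.6 mA, 2 s footshock. Latency to enter the dark chamber was retested 48 h later with no drug. N = 9–11; means ± SEM; ANOVA with Tukey's post hoc test.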

Data set [6] relates to Rattus norvegicus. Nature of the data set: Antidepressant activity in Sprague-Dawley rat assessed as increase in swimming time at 26.5 mg/kg, ip administered 1, 5 and 24 hrs prior test by forced swimming task analysis relative to control. It counts as functional, organism-based. More on the design: dose 26.5 mg/kg. The method in brief:
(§2)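 Drug was given ip at 24, 5 and 1 h before the 5 min test, which was scored in 60 blocks of 5 s for struggle, swimming and immobility durations. Comparison was against vehicle by ANOVA with Tukey's post hoc test; means ± SEM.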

Data set [7] has as its system Rattus norvegicus. Nature of the data set: Antidepressant activity in Sprague-Dawley rat assessed as change in struggle time at 26.5 mg/kg, ip administered 1, 5 and 24 hrs prior test by forced swimming task analysis relative to control. It counts as functional, organism-based. Details: dose 26.5 mg/kg. The essentials:
as §2

The test system of data set [8] is Plasma. Kind of data set: Prodrug activation in mouse plasma assessed as formation of fluoxetine at 15 mg/kg, ip after 120 mins by LC-MS/MS analysis. The note with it: in vivo, 2 h. Format: organism-based. Details: dose 15 mg/kg, route intraperitoneal.
A short description of data set [9]: Prodrug activation in PBS assessed as production of NO at 500 uM after 30 mins by chemiluminescence assay. The note with it: buffer, 0.5 h. The method in brief: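 Compound (500 μM) was mixed with glutathione-containing PBS in a sealed vessel. NO in the headspace was measured by chemiluminescence after 30 min.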
Data set [10] concerns Brain. Kind of data set: Prodrug activation in mouse brain assessed as formation of fluoxetine at 15 mg/kg, ip after 20 mins by LC-MS/MS analysis. Format: organism-based. More on the design: dose 15 mg/kg, route intraperitoneal. The settings on record: in vivo.
The subject of data set [11] is Rattus norvegicus. Kind of data set: Antidepressant activity in Sprague-Dawley rat assessed as decrease in immobility time at 26.5 mg/kg, ip administered 1, 5 and 24 hrs prior test by forced swimming task analysis relative to control. Format: functional, organism-based. More on the design: dose 26.5 mg/kg. The essentials:
as §2

Data set [12] is described as follows: Half life in PBS at pH 7 to 8 assessed as hydrolysis of compound to fluoxetine at 200 uM by HPLC-UV analysis. Format: physicochemical.
Data set [13] deals with Plasma. Kind of data set: Prodrug activation in mouse plasma assessed as formation of fluoxetine at 15 mg/kg, ip after 20 mins by LC-MS/MS analysis. It counts as organism-based. Details: dose 15 mg/kg, route intraperitoneal. The note with it: in vivo.
Data set [14] in a line: Prodrug activation in PBS at pH 8 assessed as hydrolysis of compound to fluoxetine at 200 uM by HPLC-UV analysis. The note with it: buffer, pH 8, 200 µM.
Data set [15] in a line: Prodrug activation in PBS at pH 7.4 assessed as hydrolysis of compound to fluoxetine at 200 uM by HPLC-UV analysis. The settings on record: buffer, pH 7.4, 200 µM.
The nature of data set [16]: Prodrug activation in PBS at pH 7 assessed as hydrolysis of compound to fluoxetine at 200 uM by HPLC-UV analysis. The note with it: buffer, pH 7, 200 µM.
The subject of data set [17] is Rattus norvegicus. Kind of data set: Antidepressant activity in Sprague-Dawley rat assessed as change in struggle time at 10 mg/kg, ip administered 1, 5 and 24 hrs prior test by forced swimming task analysis relative to control. It counts as functional, organism-based. More on the design: dose 10 mg/kg. The method in brief: (§3)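 Male Sprague-Dawley rats, 200–250 g, given a 15 min pre-swim in the water tank 24 h before testing. Drug or vehicle given ip at 24, 5 and 1 h before the test. The 5 min test was scored in 60 blocks of 5 s for struggle, swimming and immobility. Means and SEMs; ANOVA with Tukey post hoc test.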

For data set [18], the system named is Rattus norvegicus. Nature of the data set: Antidepressant activity in Sprague-Dawley rat assessed as decrease in immobility time at 10 mg/kg, ip administered 1, 5 and 24 hrs prior test by forced swimming task analysis relative to control. Format: functional, organism-based. Details: dose 10 mg/kg. The method in brief:
as §3

Data set [19] has as its system Mus musculus. Kind of data set: Antiamnesic activity in scopolamine-induced C57BL/6 mouse assessed as aversive memory measuring increase in latency to enter dark area at 1 mg/kg, ip administered 20 mins prior training measured after 48 hrs by step-through passive avoidance task analysis relative to control. Details: dose 1 mg/kg. It counts as functional, organism-based. The method in brief: as §1

In data set [20] the test system is Rattus norvegicus. Kind of data set: Antidepressant activity in Sprague-Dawley rat assessed as increase in swimming time at 10 mg/kg, ip administered 1, 5 and 24 hrs prior test by forced swimming task analysis relative to control. It counts as functional, organism-based. Details: dose 10 mg/kg. The essentials:
as §3

Each structure is given as a SMILES string. Calls of active or inactive are those of the source. The rule behind the calls is not given here.

Chain of Sodium-dependent serotonin transporter (Homo sapiens) (P31645 whole entry, looked up): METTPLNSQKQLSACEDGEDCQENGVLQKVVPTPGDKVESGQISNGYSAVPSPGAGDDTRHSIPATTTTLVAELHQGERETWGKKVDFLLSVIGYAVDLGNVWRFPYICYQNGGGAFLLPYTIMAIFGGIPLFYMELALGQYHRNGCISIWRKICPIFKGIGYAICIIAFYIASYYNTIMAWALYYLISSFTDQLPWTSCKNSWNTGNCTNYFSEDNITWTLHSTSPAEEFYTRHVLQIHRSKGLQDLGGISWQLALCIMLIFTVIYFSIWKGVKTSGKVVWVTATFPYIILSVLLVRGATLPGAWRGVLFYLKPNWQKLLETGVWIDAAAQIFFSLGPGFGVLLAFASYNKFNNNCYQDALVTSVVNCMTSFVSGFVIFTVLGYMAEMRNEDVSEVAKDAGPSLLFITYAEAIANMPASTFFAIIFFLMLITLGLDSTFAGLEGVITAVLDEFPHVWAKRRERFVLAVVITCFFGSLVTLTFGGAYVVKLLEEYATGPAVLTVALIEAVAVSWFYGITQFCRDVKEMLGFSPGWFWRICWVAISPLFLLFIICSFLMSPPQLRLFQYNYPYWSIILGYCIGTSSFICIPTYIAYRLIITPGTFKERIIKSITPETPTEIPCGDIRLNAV

On to `CNCCC(Oc1ccc(C(F)(F)F)cc1)c1ccccc1` (stereo unspecified), for which the result in the data set with Mus musculus [1] was inactive.

`O=C(SCCO[N+](=O)[O-])N1CC[C@@H](c2ccc(F)cc2)[C@H](COc2ccc3c(c2)OCO3)C1` yielded an Efficacy in data set [2] of less than 15%.

For the molecule `CN(CCC(Oc1ccc(C(F)(F)F)cc1)c1ccccc1)C(=O)SCCO[N+](=O)[O-]` (stereo unspecified), the Drug metabolism entry in the data set on Brain [3] is given as “Active”; in data set [4] it was “Active”; in the data set with Plasma [8] it was “Active”; in [9] it was 8.9 nM; with Brain [10], “Active”; with Plasma [13], “Active”. The Drug metabolism result in data set [14], in data set [15] and in data set [16] was “Active” each time. The outcome in the data set with Mus musculus [5], in the data set on Rattus norvegicus [6], in the data set with Rattus norvegicus [7] and in the data set on Rattus norvegicus [11] was Active. In addition, in data set [2], the Efficacy was less than 15%. In [12], the half-life at 200 µM was 1.67 h.

On to `Cc1ncsc1CCO[N+](=O)[O-]`, for which the outcome in the data set with Rattus norvegicus [17], in the data set on Rattus norvegicus [18], in the data set with Mus musculus [19] and in the data set on Rattus norvegicus [20] was Active.
